DENV2 CPE rescue – protects cells from dengue virus 2 cytopathic effect | CPE inhibition, % at 9.99 µM | DENV2-infected cells, cytopathic effect rescue, plate reader | 1.7% of 350,000 active; in the data active = CPE inhibition above about 20%, passing the limit was not always enough; inconclusive = no clear call, values can overlap the other calls; tested in BHK-21 cells
FN deposit inh – fibronectin deposition inhibition. AH1F fibroblasts, Alexa488-fibronectin deposition fluorescence, overnight. inhibition, % at 12.6 µM. 0.086% of 350,000 active. AID 743247;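 active = mean inhibition across replicates of 30% or more, regardless of how many single replicates reach that level; inconclusive = mean under 30% yet at least half of replicates reach 30%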
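test system = AH1F fibroblasts assembling fluorescent fibronectin matrix | quantity = 10000 AH1F cells per well | buffer or medium = DMEM plus 2% serum, read in PBS | doses = single dose, pinned | incubation = 1 h cell attachment, overnight exposure to compound and label | detection = fluorescence at 485 nm excitation, 525 nm emission | read-out basis = inhibition from reduced deposited-fibronectin fluorescence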
Env fusion inh – HIV envelope-mediated fusion inhibition; HeLa-JRFL Env/CEM21 cell fusion, luciferase; inhibition, % at 12.3 µM; 1.1% of 360,000 active; AID 651610;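 active = mean replicate inhibition score of at least 50 and every replicate individually at or above 50; inconclusive = only one of the two criteria met; inactive = mean below 50 and not all replicates reaching 50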
PglD DTNB – inhibitors of Campylobacter jejuni PglD acetyltransferase. purified PglD enzyme, DTNB colorimetric CoA detection. inhibition, % at 12.5 µM. 0.098% of 360,000 active. AID 602405; in the data active = inhibition above about 16%, passing the limit was not always enough; inconclusive = no clear call, values can overlap the other calls
PGC1a acetyl inh – lowers PGC1a acetylation signal in U2OS cells; AlphaScreen anti-acetyl-lysine; with virally co-expressed GCN5 acetyltransferase; inhibition, % at 15.6 µM; 0.17% of 350,000 active; AID 651687;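 active = every replicate shows inhibition of at least 40%; inconclusive = mean inhibition at least 40% but some replicate below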
rRNA inh HTS – selective bacterial rRNA inhibition in E. coli; E. coli WT GFP vs humanized-ribosome RFP mutants, fluorescence, 24 h; active compounds read low; DMSO median 0, no signal -100; GFP signal change (wild-type ribosome), % (test concentration not listed); 1.6% of 350,000 active; AID 720706;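 active = significant combined selectivity score with lowered wild-type GFP, culture density cut under 30%, mutant RFP and density less affected; inactive = any of these conditions unmet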
Of the large screens only hits and unclear results are named; the others gave an inactive call; ! = a repeat was not active; [ ] = remark or other dose. Only some compounds are listed: those with a hit (about 3.5% of all), similar ones and a draw of the others.

COc1ccc(C(O)c2nc3ccccc3n2C)cc1OC (stereo not drawn)	Env fusion inh 74 (no result: DENV2 CPE rescue, rRNA inh HTS)
CC(C)CC#Cc1ccc([C@H]2[C@@H](CO)N3CCCCN(C(=O)Nc4ccccc4)C[C@@H]23)cc1	none (no result: DENV2 CPE rescue, Env fusion inh)
Cc1ccc(S(=O)(=O)N(C)C[C@H]2Oc3ncc(Br)cc3C(=O)N([C@@H](C)CO)C[C@H]2C)cc1	none (no result: FN deposit inh)
C[C@@H]1CN([C@H](C)CO)C(=O)c2cc(Br)cnc2O[C@@H]1CN(C)C(=O)c1ccccc1	DENV2 CPE rescue 65.1!
CN1C(C(=O)c2ccccc2)=C(N)c2ccccc2S1(=O)=O	rRNA inh HTS -23
COc1ccc(NC(=O)N2CCCCN3[C@H](CO)[C@@H](c4ccc(-c5ccccc5C)cc4)[C@@H]3C2)cc1	none (no result: FN deposit inh, Env fusion inh)
O=C(c1ccc2c(c1)OCO2)N1C[C@H]2[C@@H](c3ccccc31)[C@H](CO)N2Cc1ccc2c(c1)OCO2	none (no result: Env fusion inh)
CC(C)C[C@@H](COCc1ccc(Cl)cc1)N1CCN(C(=O)c2ccc(C(F)(F)F)cc2)CCC1=O	none (no result: PglD DTNB, PGC1a acetyl inh)
CNS(=O)(=O)c1cc(N(C)S(=O)(=O)c2ccc(C)cc2)c(C)cc1C	rRNA inh HTS -45 (no result: PglD DTNB)
Cc1noc(C)c1S(=O)(=O)Nc1ccc2c(c1)C(=O)N([C@@H](C)CO)C[C@@H](C)[C@H](CN(C)Cc1ccc(C(=O)O)cc1)OCCCC[C@@H](C)O2	none
CC(C)NC(=O)NCC[C@@H]1CC[C@H](NC(=O)c2ccc(F)cc2)[C@H](CO)O1	none
CCC(C(=O)Nc1nc(C)c(C(=O)OC)s1)c1ccccc1 (stereo not drawn)	none
COc1cc(C(=S)N2CCCC2)ccc1OCc1ccc(C)cc1	DENV2 CPE rescue 47 (no result: PGC1a acetyl inh)
c1ccc(CCCCN2C(Nc3ccccc3)=NC[C@@H]2Cc2ccccc2)cc1	DENV2 CPE rescue 24
O=c1cc(CSc2nnc(-c3ccccc3)o2)c2ccccc2[nH]1	DENV2 CPE rescue 76
O=C(c1ccccc1)N(C(=O)c1ccccc1)c1ccccc1	none
COc1ccc(S(=O)(=O)N[C@@H]2CC[C@H](CC(=O)NCc3ccccc3F)O[C@H]2CO)cc1	none (no result: FN deposit inh)
CS(=O)(=O)Nc1ccc2c(c1)[C@@H]1C[C@H](CC(=O)NCc3ccccn3)O[C@H](CO)[C@@H]1O2	none (no result: FN deposit inh)
CNC(=O)Nc1ccc(S(N)(=O)=O)cc1	none (no result: PGC1a acetyl inh)
CCS(=O)(=O)N1CCCCN2[C@H](C1)[C@@H](c1ccc(-c3ccc(C#N)cc3)cc1)[C@@H]2CO	DENV2 CPE rescue 41 (no result: FN deposit inh, Env fusion inh)
COc1ccccc1C#Cc1ccc2c(c1)[C@H]1[C@H](CCN1S(=O)(=O)c1ccc(C)cc1)[C@H](CO)N2C	none (no result: DENV2 CPE rescue, Env fusion inh, PglD DTNB, PGC1a acetyl inh)
CCc1cc(Cn2nc(-c3ccccc3C)cc2C(=O)O)on1	DENV2 CPE rescue 25 (no result: PGC1a acetyl inh)
Cc1noc(C)c1NC(=O)N(C)C[C@@H]1OCCCC[C@H](C)Oc2ccc(NC(=O)NC3CCCCC3)cc2C(=O)N([C@@H](C)CO)C[C@H]1C	DENV2 CPE rescue 44
C[C@@H]1CN([C@H](C)CO)C(=O)c2cccc(NS(=O)(=O)c3ccc(F)cc3)c2O[C@H]1CN(C)C	none (no result: Env fusion inh)
CNC[C@@H]1Oc2ccc(NS(=O)(=O)c3ccccc3)cc2C(=O)N([C@H](C)CO)C[C@@H]1C	none (no result: FN deposit inh, Env fusion inh)
CO[C@H]1CN(C)C(=O)c2ccc(NS(=O)(=O)c3ccc(C)cc3)cc2OC[C@@H](C)N(C(=O)NC(C)C)C[C@@H]1C	none (no result: DENV2 CPE rescue, Env fusion inh, PglD DTNB)
O=C(O)CNC(=O)c1ccc(NS(=O)(=O)c2ccc3ccccc3c2)cc1	DENV2 CPE rescue 31 (no result: PGC1a acetyl inh)
CN(C)CCCN(C(=O)c1cc2cc([N+](=O)[O-])ccc2s1)c1nc2cc3c(cc2s1)OCCO3	Env fusion inh 87, PGC1a acetyl inh 54
Cc1onc(-c2c(F)cccc2Cl)c1C(=O)Nc1sc2c(c1C(N)=O)CCC2	Env fusion inh 62 (no result: DENV2 CPE rescue, FN deposit inh, rRNA inh HTS)
COc1ccc(-c2ccc([C@H]3[C@@H](CO)N4CCCCN(S(=O)(=O)c5cccs5)C[C@H]34)cc2)cc1	DENV2 CPE rescue 26 (no result: FN deposit inh, Env fusion inh)
CCOc1ccc(C(=O)NCC(=O)N2CCCCCCC2)cc1	DENV2 CPE rescue 22 (no result: Env fusion inh)
CCCN1C[C@@H](C)[C@@H](OC)CN(C)C(=O)c2cc(NC(=O)CC(F)(F)F)ccc2OC[C@@H]1C	DENV2 CPE rescue 56 (no result: Env fusion inh, PglD DTNB)
CCOC(=O)c1cc(-c2ccccc2C)nn1Cc1cc(C)no1	DENV2 CPE rescue 32
Cc1ccccc1NC(=S)NNc1ncc(C(F)(F)F)cc1Cl	none (no result: DENV2 CPE rescue, rRNA inh HTS)
COc1cccc(-c2ccc([C@H]3[C@@H](CO)N4C(=O)CN(C(=O)C5CCOCC5)C[C@@H]34)cc2)c1	DENV2 CPE rescue 33 (no result: FN deposit inh, Env fusion inh, PglD DTNB)
CCOC(=O)CCc1c(C)c2c(C)nn(-c3ccccc3)c2[nH]c1=O	DENV2 CPE rescue 37.4
C[C@H]1CN([C@@H](C)CO)C(=O)c2cc(NS(C)(=O)=O)ccc2O[C@H]1CN(C)Cc1ccc(Cl)c(Cl)c1	none (no result: FN deposit inh)
CSc1nc(C(=O)N2CCCC(C(=O)c3ccc(Cl)cc3)C2)cs1 (stereo not drawn)	rRNA inh HTS -31.5 (no result: PglD DTNB, PGC1a acetyl inh)
COc1ccccc1NS(=O)(=O)c1cccc(C(=O)NN)c1	none (no result: DENV2 CPE rescue, rRNA inh HTS)
Cc1cccc(/C=N/Nc2cc(N3CCOCC3)nc(N3CCOCC3)n2)c1	FN deposit inh 36 (no result: PglD DTNB, PGC1a acetyl inh)
S=c1[nH]nc(COc2ccccc2)n1/N=C/c1cccc(Cl)c1Cl	DENV2 CPE rescue inconclusive
OCC1OC(Oc2c(Br)cc(Br)cc2Br)C(O)C(O)C1O (stereo not drawn)	PGC1a acetyl inh 63 (no result: Env fusion inh)
O=C(Nc1ccccc1)N1CC(=O)N2[C@H](C1)[C@H](c1ccc(C#CC3CCCC3)cc1)[C@@H]2CO	none (no result: Env fusion inh, PglD DTNB, PGC1a acetyl inh)
O=C(Nc1ccncc1)c1ccc(Cl)c(S(=O)(=O)N2CCc3ccccc32)c1	Env fusion inh 90 (no result: FN deposit inh, PGC1a acetyl inh)

High-throughput results: PubChem, Broad Institute
